From ChEMBL document CHEMBL1154632, “Synthesis and antimicrobial activity of 7-(2-substituted phenylthiazolidinyl)-benzopyran-2-one derivatives” (2010)
Activity calls are given as the source filed them. The calls are words filed in the database; no cut-off is given here.

Assays:
Staphylococcus aureus [1] = experiment: Antibacterial activity against Staphylococcus aureus NCIM 2602 at 100 ug/ml by agar cup plate method; conditions: read-out: IZ
Aspergillus niger [2] = experiment: Antifungal activity against Aspergillus niger NCIM 813 at 100 ug/ml by agar cup plate method; type: functional; conditions: for zone of inhibition at 100 µg/mL: read-out: IZ
Summary of the method: (§1)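 Agar cup plate assay. Strains were obtained from NCL Pune, India, and test compounds were dissolved in DMF. Values are reported as mean (SEM).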

Bacillus subtilis [3] = experiment: Antibacterial activity against Bacillus subtilis NCIM 2613 at 100 ug/ml by agar cup plate method; conditions: read-out: IZ
Penicillium roqueforti [4] = experiment: Antifungal activity against Penicillium roqueforti NCIM 712 at 100 ug/ml by agar cup plate method; type: functional; conditions: for zone of inhibition at 100 µg/mL: read-out: IZ
Summary of the method: as §1

Delftia acidovorans [5] = experiment: Antibacterial activity against Pseudomonas desmolytica NCIM 2028 at 100 ug/ml by agar cup plate method; type: functional; conditions: for zone of inhibition at 100 µg/mL: read-out: IZ
Summary of the method: as §1

Escherichia coli [6] = experiment: Antibacterial activity against Escherichia coli NCIM 2666 at 100 ug/ml by agar cup plate method; type: functional; conditions: for zone of inhibition at 100 µg/mL: read-out: IZ
Summary of the method: as §1

Escherichia coli [7] = experiment: microbe, parasite or virus in culture; conditions: NCIM 2666, read-out: IZ
Staphylococcus aureus [8] = experiment: microbe, parasite or virus in culture; conditions: Bacillus subtilis, NCIM 2613, read-out: IZ
Bacillus subtilis [9] = experiment: microbe, parasite or virus in culture; conditions: Staphylococcus aureus, NCIM 2602, read-out: IZ
Delftia acidovorans [10] = experiment: Antibacterial activity against Pseudomonas desmolytica NCIM 2028 at 50 ug/ml by agar cup plate method; type: functional; conditions: read-out: IZ
Summary of the method: as §1

Penicillium roqueforti [11] = experiment: Antifungal activity against Penicillium roqueforti NCIM 712 at 50 ug/ml by agar cup plate method; type: functional; conditions: read-out: IZ
Summary of the method: as §1

Aspergillus niger [12] = experiment: Antifungal activity against Aspergillus niger NCIM 813 at 50 ug/ml by agar cup plate method; type: functional; conditions: read-out: IZ
Summary of the method: as §1

SMILES | zone of inhibition at 100 µg/mL (Staphylococcus aureus [1]) [mm] | zone of inhibition at 100 µg/mL (Bacillus subtilis [3]) [mm] | zone of inhibition at 100 µg/mL (Penicillium roqueforti [4]) [mm] | zone of inhibition at 100 µg/mL (Delftia acidovorans [5]) [mm] | zone of inhibition at 100 µg/mL (Escherichia coli [6]) [mm] | zone of inhibition at 100 µg/mL (Aspergillus niger [2]) [mm] | also measured
Cc1cc(=O)oc2cc(N3C(=O)CSC3c3cccc([N+](=O)[O-])c3)ccc12 (centres undefined) | 19 | 27 | 3 | 9 | 10 |  | inhibition zone (IZ) (Aspergillus niger [2]): inactive
Cc1cc(=O)oc2cc(/N=C/c3ccc(F)cc3)ccc12 | 16 | 17 | 5 | 12 | 14 |  | inhibition zone (IZ) (Aspergillus niger [2]): inactive
Cc1cc(=O)oc2cc(N3C(=O)CSC3c3ccccc3)ccc12 (centres undefined) | 12 | 19 | 13 | 14 | 2 | 8 | 
COc1ccc(/C=N/c2ccc3c(C)cc(=O)oc3c2)cc1 | 13 | 21 | 14 |  | 7 | 9 | inhibition zone (IZ) (Delftia acidovorans [5]): inactive
Cc1cc(=O)oc2cc(N3C(=O)CSC3c3ccccc3O)ccc12 (centres undefined) | 4 | 8 | 11 |  |  | 7 | inhibition zone (IZ) (Delftia acidovorans [5]): inactive; inhibition zone (IZ) (Escherichia coli [6]): inactive
O=C(O)c1cn(C2CC2)c2cc(N3CCNCC3)c(F)cc2c1=O [CIPROFLOXACIN] |  |  |  |  |  |  | zone of inhibition at 50 µg/mL (Escherichia coli [7]): 30 mm; zone of inhibition at 50 µg/mL (Staphylococcus aureus [8]): 18 mm; zone of inhibition at 50 µg/mL (Bacillus subtilis [9]): 25 mm; zone of inhibition at 50 µg/mL (Delftia acidovorans [10]): 18 mm
COc1cccc(/C=N/c2ccc3c(C)cc(=O)oc3c2)c1 | 9 | 13 | 13 | 8 | 11 | 11 | 
Cc1cc(=O)oc2cc(/N=C/c3ccc(O)cc3)ccc12 | 4 | 10 | 8 |  |  | 6 | inhibition zone (IZ) (Delftia acidovorans [5]): inactive; inhibition zone (IZ) (Escherichia coli [6]): inactive
COC1=CC(=O)C[C@@H](C)[C@]12Oc1c(Cl)c(OC)cc(OC)c1C2=O [GRISEOFULVIN] |  |  |  |  |  |  | zone of inhibition at 50 µg/mL (Penicillium roqueforti [11]): 2 mm; zone of inhibition at 50 µg/mL (Aspergillus niger [12]): 17 mm
Cc1cc(=O)oc2cc(/N=C/c3cccc([N+](=O)[O-])c3)ccc12 | 15 | 20 | 4 | 10 | 9 |  | inhibition zone (IZ) (Aspergillus niger [2]): inactive
Cc1cc(=O)oc2cc(/N=C/c3ccccc3O)ccc12 | 3 | 7 | 10 |  |  | 6 | inhibition zone (IZ) (Delftia acidovorans [5]): inactive; inhibition zone (IZ) (Escherichia coli [6]): inactive
Cc1cc(=O)oc2cc(N3C(=O)CSC3c3ccc(F)cc3)ccc12 (centres undefined) | 20 | 28 | 19 | 13 | 18 | 13 | 
Cc1cc(=O)oc2cc(N3C(=O)CSC3c3ccc(Cl)cc3Cl)ccc12 (centres undefined) | 7 | 10 | 8 | 11 | 15 | 6 | 
Cc1cc(=O)oc2cc(/N=C/c3ccccc3)ccc12 | 11 | 10 | 11 | 10 | 13 | 9 | 
Cc1cc(=O)oc2cc(N3C(=O)CSC3c3ccc(O)cc3)ccc12 (centres undefined) | 4 | 9 | 9 |  |  | 5 | inhibition zone (IZ) (Delftia acidovorans [5]): inactive; inhibition zone (IZ) (Escherichia coli [6]): inactive
Cc1ccc(/C=N/c2ccc3c(C)cc(=O)oc3c2)cc1 | 7 | 9 | 7 | 11 | 10 | 3 | 
Cc1cc(=O)oc2cc(/N=C/c3ccc(Cl)cc3Cl)ccc12 | 5 | 12 | 9 | 13 | 14 | 7 | 
Cc1cc(=O)oc2cc(N3C(=O)CSC3c3ccco3)ccc12 (centres undefined) |  |  | 5 | 6 | 13 |  | inhibition zone (IZ) (Aspergillus niger [2]): inactive
Cc1cc(=O)oc2cc(N3C(=O)CSC3c3ccc(N(C)C)cc3)ccc12 (centres undefined) | 5 | 13 |  | 7 | 10 |  | inhibition zone (IZ) (Aspergillus niger [2]): inactive; inhibition zone (IZ) (Penicillium roqueforti [4]): inactive
Cc1cc(=O)oc2cc(/N=C/c3ccco3)ccc12 |  |  | 6 | 7 | 12 |  | inhibition zone (IZ) (Aspergillus niger [2]): inactive
Cc1cc(=O)oc2cc(/N=C/c3ccc(N(C)C)cc3)ccc12 | 6 | 14 |  | 8 | 8 |  | inhibition zone (IZ) (Aspergillus niger [2]): inactive; inhibition zone (IZ) (Penicillium roqueforti [4]): inactive
COc1cccc(C2SCC(=O)N2c2ccc3c(C)cc(=O)oc3c2)c1 (centres undefined) | 10 | 17 | 20 | 9 | 12 | 13 | 
COc1ccc(C2SCC(=O)N2c2ccc3c(C)cc(=O)oc3c2)cc1 (centres undefined) | 16 | 21 | 17 |  | 8 | 11 | inhibition zone (IZ) (Delftia acidovorans [5]): inactive
Cc1ccc(C2SCC(=O)N2c2ccc3c(C)cc(=O)oc3c2)cc1 (centres undefined) | 6 | 8 | 6 | 15 | 20 | 3 | 
